These molecules were tested against T1, D(2) dopamine receptor (Rattus norvegicus, UniProt P61169) (assay: Compound was tested for binding affinity against D2 receptor in rat corpus striatum, using [3H]sulpiride as the radioligand).
T1 sequence (P61169 whole entry): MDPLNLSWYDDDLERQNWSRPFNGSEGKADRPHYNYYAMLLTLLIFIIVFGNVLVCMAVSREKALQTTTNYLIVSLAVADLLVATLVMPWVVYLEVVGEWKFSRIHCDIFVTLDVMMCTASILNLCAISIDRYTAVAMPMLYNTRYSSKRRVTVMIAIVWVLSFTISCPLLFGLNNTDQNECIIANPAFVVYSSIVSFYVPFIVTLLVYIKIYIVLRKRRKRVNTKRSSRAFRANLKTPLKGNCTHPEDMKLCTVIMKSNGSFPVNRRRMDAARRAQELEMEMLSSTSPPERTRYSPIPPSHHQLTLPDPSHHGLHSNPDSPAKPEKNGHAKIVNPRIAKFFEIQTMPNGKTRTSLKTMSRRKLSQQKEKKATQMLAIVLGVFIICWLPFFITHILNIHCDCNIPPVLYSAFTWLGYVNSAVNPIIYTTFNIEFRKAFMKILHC
Assay type: tissue-based
Outline: (§1)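 Fresh rat striatum homogenised in 50 mM Tris-HCl pH 7.5, pellet resuspended in buffer with 100 mM NaCl to 3.75 mg wet weight/mL. Incubated with 3 nM [3H]sulpiride for 60 min at 25 °C, in triplicate; 10 μM haloperidol defined nonspecific binding. Filtration on polyethyleneimine-treated filters; IC50 from concentration-response curves converted to Ki by Cheng-Prusoff; mean of at least three determinations.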
`c1ccc2c3c([nH]c2c1)CC1CCC3N1` (stereo not drawn) was tested, and the Ki was > 100000 nM.

What follows are molecules tested against T1, D(2) dopamine receptor (assay: Binding affinity against D2 receptor in rat corpus striatum using [3H]sulpiride as the radioligand).
Assay type: tissue-based
Outline: as §1
Molecule `c1csc(CCCCN2C3CCC2c2c([nH]c4ccccc24)C3)c1` (stereo not drawn) has a Ki of 620 nM. For `c1ccc(CCCCN2C3CCC2c2c([nH]c4ccccc24)C3)cc1` (stereo not drawn), the Ki was 733 nM. Molecule `O=C(CCCN1C2CCC1c1c([nH]c3ccccc13)C2)c1ccc(F)cc1` (stereo not drawn) has a Ki of 270 nM. Work on `O=C1CC2(CCCC2)CC(=O)N1CCCCN1C2CCC1c1c([nH]c3ccccc13)C2` (stereo not drawn) yielded a Ki of 3000 nM. `c1coc(CCCCN2C3CCC2c2c([nH]c4ccccc24)C3)c1` (single isomer, unassigned; (+)) was tested, and the Ki was 330 nM. With `c1coc(CCCCN2C3CCC2c2c([nH]c4ccccc24)C3)c1` (racemic) the Ki was 1270 nM. Work on `c1ccc2c3c([nH]c2c1)CC1CCC3N1CCCCc1nccs1` (stereo not drawn) yielded a Ki of 2230 nM. `CCCN1C2CCC1c1c([nH]c3ccccc13)C2` (stereo not drawn) gave a Ki of 11200 nM. `CCN1C2CCC1c1c([nH]c3ccccc13)C2` (stereo not drawn) was tested, and the Ki was > 10000 nM. With `c1ccc2c(c1)CN(CCN1C3CCC1c1c([nH]c4ccccc14)C3)C2` (stereo not drawn) the Ki was 2000 nM. For `CC/C=C/N1C2CCC1c1c([nH]c3ccccc13)C2` (stereo not drawn), the Ki was 710 nM. In the case of `Fc1ccc2[nH]c3c(c2c1)C1CCC(C3)N1Cc1ccccc1` (stereo not drawn), the Ki is reported as 2420 nM. `c1ccc(CCCCN2C3CCC2c2c(n(-c4ccccc4)c4ccccc24)C3)cc1` (stereo not drawn) was tested, and the Ki was 1570 nM. `c1coc(CCCCN2C3CCC2c2c([nH]c4ccccc24)C3)c1` (single isomer, unassigned; (-)) gave a Ki of 3150 nM. `CN(CCN1C2CCC1c1c([nH]c3ccccc13)C2)C(=O)Cc1ccc(Cl)c(Cl)c1` (stereo not drawn) was tested, and the Ki was 3790 nM. `c1coc(CCCCN2C3CCC2c2c([nH]c4ccccc24)C3)c1` (stereo in doubt; 40) showed a Ki of 1270 nM. `c1ccc(-n2c3c(c4ccccc42)C2CCC(C3)N2)cc1` (stereo not drawn) gave a Ki of 10000 nM.
